Screening results as filed in PubChem BioAssay.
Most compounds without a hit are left out; they make up all but 0.63% or so of the library.
TRPML3 agonist: activates the human TRPML3 channel. HEK293 TRPML3-YFP, Fluo-8 calcium fluorescence; 100% = the carbachol control signal. activation, % at 3 µM. hit rate 0.29% among 220,000. AID 1448;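 active means activation above its plate's cutoff, the mean activation of the plate's test wells plus 3 SD, cut at about 12% in these data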
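Test system: HEK293 cells stably carrying human TRPML3-YFP; Doses: single dose, 3 µM final nominal compound, 0.3% DMSO final; Schedule: dye loading 1 h 37 °C then 30 min ambient, 125 s read; Technique: Fluo-8 calcium fluorescence; Benchmarks: high control carbachol 87 µM, low control DMSO.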
IDE inh: inhibitors of human insulin-degrading enzyme in cells. P14735. HEK cells, FAbetaB cleavage, fluorescence polarization. inhibition, % at 5.59 µM. hit rate 0.41% among 320,000. AID 434962;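 active means percent inhibition above the average of all tested compounds plus 3 SD, set per screening campaign, cut at about 16% in these data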;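 further: IDE supplied by intact live HEK cells; FP after avidin binding of uncleaved biotin substrate so inhibition keeps polarization high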
Target sequence (P14735 whole entry, looked up): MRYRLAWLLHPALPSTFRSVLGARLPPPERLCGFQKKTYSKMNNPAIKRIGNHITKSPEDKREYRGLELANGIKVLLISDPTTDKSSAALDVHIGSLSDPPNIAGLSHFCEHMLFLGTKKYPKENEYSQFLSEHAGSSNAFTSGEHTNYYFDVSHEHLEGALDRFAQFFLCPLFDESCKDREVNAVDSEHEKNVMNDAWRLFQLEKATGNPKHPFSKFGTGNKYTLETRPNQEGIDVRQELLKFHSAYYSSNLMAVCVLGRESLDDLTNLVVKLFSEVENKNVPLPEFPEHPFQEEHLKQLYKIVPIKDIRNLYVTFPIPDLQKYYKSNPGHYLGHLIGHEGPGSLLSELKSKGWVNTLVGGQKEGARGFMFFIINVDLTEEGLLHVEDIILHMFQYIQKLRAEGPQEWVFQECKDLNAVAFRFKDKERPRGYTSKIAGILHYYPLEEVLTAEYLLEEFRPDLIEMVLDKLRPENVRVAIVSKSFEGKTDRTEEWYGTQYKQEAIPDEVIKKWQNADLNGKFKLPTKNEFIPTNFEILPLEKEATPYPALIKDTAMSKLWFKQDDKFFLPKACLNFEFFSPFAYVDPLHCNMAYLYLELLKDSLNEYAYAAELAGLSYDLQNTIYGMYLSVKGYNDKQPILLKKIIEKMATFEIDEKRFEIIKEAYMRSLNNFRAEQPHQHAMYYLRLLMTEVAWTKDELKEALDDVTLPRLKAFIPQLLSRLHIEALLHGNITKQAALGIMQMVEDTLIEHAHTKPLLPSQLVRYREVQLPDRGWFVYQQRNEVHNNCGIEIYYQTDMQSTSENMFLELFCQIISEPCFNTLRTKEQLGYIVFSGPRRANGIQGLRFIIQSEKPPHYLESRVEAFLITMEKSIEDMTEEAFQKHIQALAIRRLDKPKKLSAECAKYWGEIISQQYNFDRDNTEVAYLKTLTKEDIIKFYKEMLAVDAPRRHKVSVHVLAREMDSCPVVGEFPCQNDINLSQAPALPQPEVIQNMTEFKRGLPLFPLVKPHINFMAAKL
TRPN1 ag: activates the zebrafish TRPN1 channel | HEK293 zebrafish TRPN1-YFP, Fluo-8 calcium fluorescence; 100% = response to 87 µM carbachol | hit rate 0.18% among 220,000 | activation, % at 3 µM;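 active means activation above its plate's cutoff, the mean activation of test wells on that plate plus 3 SD, cut at about 19% in these data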
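Control set: carbachol 87 µM as high control, DMSO as low control; system: HEK293 stable line with zebrafish TRPN1-YFP; read-out: % activation versus carbachol response; detection: intracellular calcium fluorescence with Fluo-8; doses: single test compound dose, 3 µM nominal, 0.3% DMSO; schedule: dye 1 h 37 °C plus 30 min RT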
IDE act: activators of human insulin-degrading enzyme in cells | HEK cells, FAbeta-B cleavage, fluorescence polarization; 0% vehicle, 100% cell-free pure enzyme wells | P14735 | activation, % at 5.96 µM | hit rate 0.073% among 340,000;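 active means activation above the mean of all tested compounds plus 3 SD, set per screening campaign, cut at about 17% in these data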
IDE inh confirm: cellular human IDE inhibition, confirmation. shares compounds with IDE inh. HEK cells, FAbetaB cleavage, fluorescence polarization. inhibition, % at 5.59 µM. hit rate 51% among 1,200;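 active means mean inhibition across triplicate wells above the cutoff set by the earlier primary insulin-degrading enzyme screen, cut at about 16% in these data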
HEK cytotox: kills HEK cells in IDE inhibitor counter-screen | shares compounds with IDE inh | HEK293 cytotoxicity, ATP luminescence | inhibition, % at 5.59 µM | hit rate 28% among 1,200; in the data active means inhibition above about 22%
IDE FP artifact: counter-screen for IDE inhibitors: fluorescent artifacts | shares compounds with IDE inh | FP counterscreen for fluorescent artifacts, IDE probe project | IC50, µM | 30 tested, under 10 active | AID 588718; call rule not given here
A number is an active result; n = inactive; x = no result shown.

SMILES	TRPML3 agonist	IDE inh	TRPN1 ag	IDE act	IDE inh confirm	HEK cytotox	others
NC(=S)N/N=C\c1ccc(-c2cccc(Cl)c2Cl)o1	n	26.6	n	n	n	28.5
COc1cc(C=C(c2nc3ccccc3s2)c2nc3ccccc3s2)ccc1O	n	27.0	n	n	58.5	n
O=C(NN1C(=O)/C(=C/C=C/c2ccccc2)SC1=S)c1ccncc1	n	24.5	n	n	n	n
O=C(NN1C(=O)/C(=C/c2ccc(O)cc2)SC1=S)c1cccc(O)c1	x	144.5	x	n	103.7	n
COc1ccc(S(=O)(=O)N2CCN(C)CC2)cc1C(=O)Nc1ccccc1	x	n	x	n	x	x
Cc1c(C(=O)NCc2ccccn2)sc2nc(-c3ccc(F)cc3)cn12	n	19.6	n	n	n	62.5
COc1ccc2c(c1)CC/C(=C/c1ccco1)C2=O	n	19.2	n	n	n	n
CSCCC(NC(=O)/C(=C/c1ccco1)NC(=O)c1ccc(Br)o1)C(=O)O (configuration not stated)	x	n	x	n	x	x
N#Cc1ccccc1Cn1cc(/C=C/[N+](=O)[O-])c2ccccc21	n	16	n	n	n	85
COc1ccc(C(=O)CC(=O)c2ccc(F)cc2)cc1	x	n	x	x	x	x
CC(=O)Nc1ccc(N2C(=O)c3ccc(C(=O)Nc4nnc(SCc5ccc(F)cc5)s4)cc3C2=O)cc1	n	n	n	n	x	x
Cc1ccc(NC(=O)CN2C(=O)NC(C)(CC(C)C)C2=O)c(Br)c1 (configuration not stated)	x	n	x	n	x	x
CN1CCN(CC(=O)Nc2nnc(-c3cccs3)s2)CC1	n	n	n	n	x	x
COc1cc(/C=c2\s/c(=C(/C#N)C(=O)N3CCCC3)n(-c3ccccc3)c2=O)ccc1O	n	28.2	n	n	151.5	29.5
O=C(N/N=C/c1c(O)ccc2ccccc12)c1ccc(Br)o1	x	99.1	x	n	141.5	101.8
O/C=c1\ccc2cccc3nc(C(F)(F)F)nc1c23	x	26	x	n	103	41
Nc1c(C(=O)Nc2nccs2)sc2nc(-c3cccs3)cc(C(F)(F)F)c12	n	19.9	n	n	16.4	n	IDE FP artifact=n
CN(C)S(=O)(=O)N1CCN(CC(O)COc2ccc(-c3ccccc3)cc2)CC1 (configuration not stated)	x	17.5	x	n	n	n
CCN1CCN(C(=O)C(=O)c2cn(CC(=O)N3CCCC3)c3ccccc23)CC1	x	n	x	n	x	x
COC(=O)/C(C#N)=C/c1c[nH]c2ccccc12	n	n	n	n	x	x
N#C/C(=C\c1ccc(N2CCOCC2)o1)C(=O)Nc1ccc(O)cc1	n	58.6	n	x	65.6	n
COc1ccc(NC(=O)/C(C#N)=C\c2ccc(N3CCOCC3)o2)cc1	40.4	126.1	49.0	n	144.6	n
CCn1c(-c2ccc(-c3ccccc3)cc2)c[nH]c1=S	n	16.1	n	n	n	n
C=CCn1c(C)c(/C=C/c2cc[n+](C)cc2)c2ccccc21	x	87.0	x	n	97.3	78.1
COc1ccc(N/N=C(\C#N)C(N)=O)cc1	n	n	n	n	x	x
SMILES	TRPML3 agonist	IDE inh	TRPN1 ag	IDE act	IDE inh confirm	HEK cytotox	others
Cc1cccc(NC(=O)c2sc3nc(-c4ccccc4)cn3c2C)n1	n	17.5	n	n	n	29.4
CC1=CC(C)(C)Nc2ccc(OC(=O)CN3C(=O)CCC3=O)cc21	n	26	n	n	32	92
O=C(C1CCCCC1)N1CCN(c2ccnc3cc(Cl)ccc23)CC1	n	23.8	n	n	23.0	42.4
CCc1ccccc1N(C(=O)c1ccco1)C(C(=O)NC1CCCC1)c1cccnc1 (configuration not stated)	x	n	x	n	x	x
CCOC(=O)c1c(C)n(-c2ccc(C)cc2)c2ccc(OCC(O)CNCCCO)cc12 (configuration not stated)	n	17	n	n	n	n
COc1ccc(C2C=C(c3ccc(C)cc3)Nc3ncnn32)cc1 (configuration not stated)	n	x	n	n	x	x
CC1CC1c1ccc(/C=C(\C#N)C(=O)Nc2ccc(Cl)cc2)o1 (configuration not stated)	n	n	n	n	x	x
CCCN1C(=O)/C(=C/c2ccc(N3CCCC3)c(C)c2)NC1=S	52	95	85	n	128	27
O=C(CN1C(=O)NC2(CCCC2)C1=O)NNC(=O)c1ccc(Cl)cc1	x	n	x	n	x	x
O=C(COc1ccc(S(=O)(=O)N2CCOCC2)cc1)N1CCc2ccccc2C1	n	n	n	n	x	x
